Reference: publication PMC5008178 (Molecular Microbiology, 2015)
Like-named read-outs stand apart in the source and are kept apart here. One block for each compound: values may come before it.

Key:
Tar = Tar (Escherichia coli, UniProt P07017); test: FRET response in receptorless cells expressing Tar as sole receptor; format: cell-based; settings: Tar-only cells; for response mediated by Tar, in words: sub-millimolar range
Method in brief: (§1)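 Receptorless E. coli VS181 [Δ(cheY cheZ) Δ(tar tsr tap trg aer)] carries the CheY‑YFP/CheZ‑CFP pair (pVS88) and a plasmid with the single receptor. Cells are grown in TB at 34°C, 275 r.p.m., with inducers, and harvested at OD600 0.6. Buffer‑adapted cells get step addition and then removal of amino acid. YFP/CFP ratio (kinase activity) is read by fluorescence microscopy.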

Tsr = Tsr (Escherichia coli, UniProt P02942); test: FRET response in receptorless cells expressing Tsr as sole receptor; format: cell-based; settings: for response mediated by Tsr, in words: Tsr-only cells, sub-millimolar range
Chain of Tsr (P02942 whole entry): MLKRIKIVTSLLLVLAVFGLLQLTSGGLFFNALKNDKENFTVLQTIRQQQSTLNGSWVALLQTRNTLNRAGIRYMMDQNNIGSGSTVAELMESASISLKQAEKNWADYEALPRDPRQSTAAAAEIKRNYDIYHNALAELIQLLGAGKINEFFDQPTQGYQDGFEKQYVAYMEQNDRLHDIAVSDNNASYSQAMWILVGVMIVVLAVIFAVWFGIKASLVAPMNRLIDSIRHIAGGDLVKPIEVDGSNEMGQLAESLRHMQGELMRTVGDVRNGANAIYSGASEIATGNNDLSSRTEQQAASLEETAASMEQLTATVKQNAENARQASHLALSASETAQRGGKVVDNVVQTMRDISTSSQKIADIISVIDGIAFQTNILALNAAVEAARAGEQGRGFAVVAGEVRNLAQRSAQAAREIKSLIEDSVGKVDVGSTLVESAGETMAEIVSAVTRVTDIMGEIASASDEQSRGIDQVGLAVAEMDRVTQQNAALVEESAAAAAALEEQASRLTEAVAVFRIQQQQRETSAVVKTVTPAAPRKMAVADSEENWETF
Chain of Tsr (P0A964 whole entry partner): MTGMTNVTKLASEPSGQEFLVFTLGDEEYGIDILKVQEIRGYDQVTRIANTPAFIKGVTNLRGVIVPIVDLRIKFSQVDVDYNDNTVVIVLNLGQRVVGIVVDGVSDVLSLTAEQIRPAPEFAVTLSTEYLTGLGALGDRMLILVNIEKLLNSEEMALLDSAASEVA
Chain of Tsr (P07363 whole entry partner): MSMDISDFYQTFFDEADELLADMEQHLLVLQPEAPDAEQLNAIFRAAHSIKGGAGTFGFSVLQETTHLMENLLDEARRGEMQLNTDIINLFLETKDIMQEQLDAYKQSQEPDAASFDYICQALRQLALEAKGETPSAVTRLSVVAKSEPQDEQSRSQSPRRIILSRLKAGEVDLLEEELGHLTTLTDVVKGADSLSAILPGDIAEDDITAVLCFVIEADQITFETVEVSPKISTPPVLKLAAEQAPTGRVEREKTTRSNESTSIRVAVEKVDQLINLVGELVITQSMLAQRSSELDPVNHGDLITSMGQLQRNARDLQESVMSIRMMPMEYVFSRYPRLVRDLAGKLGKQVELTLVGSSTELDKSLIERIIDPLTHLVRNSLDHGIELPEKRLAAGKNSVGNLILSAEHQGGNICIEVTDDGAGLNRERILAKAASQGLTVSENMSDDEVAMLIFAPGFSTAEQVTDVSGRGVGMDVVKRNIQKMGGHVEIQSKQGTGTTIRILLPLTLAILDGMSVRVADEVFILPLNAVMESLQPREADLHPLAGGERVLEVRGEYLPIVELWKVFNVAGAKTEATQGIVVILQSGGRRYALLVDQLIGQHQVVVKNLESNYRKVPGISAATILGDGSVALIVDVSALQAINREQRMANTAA
Method in brief: as §1

[1] = system: chemotaxis pathway in B. subtilis; test: microbe, parasite or virus in culture; format: cell-based, Bacillus subtilis; settings: for EC50: read-out: EC50 of attractant FRET response
[2] = system: chemotaxis pathway in E. coli; test: microbe, parasite or virus in culture; format: cell-based, Escherichia coli; settings: for EC50: Escherichia coli; for repellent response in wild type, in words: wild-type E. coli cells, tested up to 1 mM where no response
E. coli = test: Growth inhibition by individual amino acids in M9 glucose medium; format: cell-based, Escherichia coli; settings: 1 mM amino acid, M9 minimal glucose medium, culture density after 8 h
Method in brief: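 Cells grown in modified M9 (47 mM Na2HPO4, 22 mM KH2PO4, 8 mM NaCl, 2 mM MgSO4, 100 μM CaCl2) with glucose as carbon source. A single L‑amino acid (1 mM final) was added at the start; 37°C, 120 r.p.m. OD600 read after 8 h and normalised to a control culture without added amino acid.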

[3] = read-out: EC50 of attractant FRET response
[4] = read-out: EC50 of repellent response

Chain of Tar (P07017 whole entry): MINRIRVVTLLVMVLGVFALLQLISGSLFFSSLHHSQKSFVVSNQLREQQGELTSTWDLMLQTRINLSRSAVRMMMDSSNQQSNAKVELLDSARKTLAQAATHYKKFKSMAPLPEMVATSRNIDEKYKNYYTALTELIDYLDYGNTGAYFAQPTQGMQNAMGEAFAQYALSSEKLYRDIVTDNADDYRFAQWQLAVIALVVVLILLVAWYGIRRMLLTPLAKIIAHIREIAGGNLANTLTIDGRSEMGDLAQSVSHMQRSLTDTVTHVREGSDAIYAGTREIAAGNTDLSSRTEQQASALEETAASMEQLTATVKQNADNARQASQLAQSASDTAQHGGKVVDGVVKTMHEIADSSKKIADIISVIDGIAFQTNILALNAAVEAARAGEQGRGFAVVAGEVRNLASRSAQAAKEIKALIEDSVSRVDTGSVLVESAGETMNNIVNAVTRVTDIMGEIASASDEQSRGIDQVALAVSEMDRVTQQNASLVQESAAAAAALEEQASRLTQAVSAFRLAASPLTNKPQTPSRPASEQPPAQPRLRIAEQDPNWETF
Chain of Tar (P0A964 whole entry partner): as the sequence (P0A964 whole entry partner) above
Chain of Tar (P07363 whole entry partner): as the sequence (P07363 whole entry partner) above

SMILES: C[C@H](N)C(=O)O [Alanine]
response mediated by Tar, in words (Tar): attractant responses
response mediated by Tsr, in words (Tsr): attractant responses

SMILES: NC(=O)C[C@H](N)C(=O)O [Aparagine, Asparagine]
response mediated by Tar, in words (Tar): attractant responses
response mediated by Tsr, in words (Tsr): attractant responses
EC50 ([1]; Bacillus subtilis): < 1 µM

SMILES: N=C(N)NCCC[C@H](N)C(=O)O [Arginine]
FRET response in words ([1]; B. subtilis): did not elicit clear responses

SMILES: N[C@@H](CCC(=O)O)C(=O)O [Glutamate]
repellent response in wild type, in words [2]: no obvious repellent response
response mediated by Tar, in words (Tar): attractant responses
repellent response in Tsr-only cells, in words (Tsr): weak repellent responses
EC50 ([1]; B. subtilis): > 1000 µM

SMILES: NC(=O)CC[C@H](N)C(=O)O [Glutamine]
repellent response in wild type, in words [2]: no obvious repellent response
repellent response in Tsr-only cells, in words (Tsr): weak repellent responses

SMILES: NCC(=O)O [Glycine]
response mediated by Tar, in words (Tar): attractant responses
response mediated by Tsr, in words (Tsr): attractant responses

SMILES: CC[C@H](C)[C@H](N)C(=O)O [Isoleucine]
EC50 [2, 4]: 100 to 3000 µM
repellent response in wild type, in words [2]: clear repellent responses

SMILES: NCCCC[C@H](N)C(=O)O [Lysine]
FRET response in words ([1]; B. subtilis): did not elicit clear responses

SMILES: CSCC[C@H](N)C(=O)O [Methionine]
attractant response in words [2]: weak attractant responses
response mediated by Tar, in words (Tar): attractant responses

SMILES: O=C(O)[C@@H]1CCCN1 [Proline]
EC50 ([1]; Bacillus subtilis): < 1 µM

SMILES: C[C@@H](O)[C@H](N)C(=O)O [Threonine]
attractant response in words ([2]; wild-type E. coli, millimolar concentrations): weak attractant responses

SMILES: N[C@@H](Cc1ccc(O)cc1)C(=O)O [Tyrosine]
FRET response in words ([1]; B. subtilis): lesser maximal activation

SMILES: CC(C)[C@H](N)C(=O)O [Valine]
EC50 [2, 4]: 100 to 3000 µM
repellent response in wild type, in words [2]: clear repellent responses
growth inhibition (E. coli): significant growth inhibition

Continued, in another order:

EC50 [2, 3]: < 10 µM
response mediated by Tar, in words (Tar): attractant responses
repellent response in Tsr-only cells, in words (Tsr): weak repellent responses
EC50 ([1]; Bacillus subtilis): > 1000 µM
SMILES: N[C@@H](CC(=O)O)C(=O)O [Aspartate]
repellent response in wild type, in words [2]: no obvious repellent response

EC50 [2, 3]: < 10 µM
response mediated by Tar, in words (Tar): attractant responses
response mediated by Tsr, in words (Tsr): attractant responses
EC50 ([1]; Bacillus subtilis): < 1 µM
SMILES: N[C@@H](CS)C(=O)O [Cysteine]
growth inhibition (E. coli): significant growth inhibition

repellent response in Tsr-only cells, in words (Tsr): weak repellent responses
SMILES: N[C@@H](Cc1c[nH]cn1)C(=O)O [Histidine]
repellent response in wild type, in words [2]: no obvious repellent response
FRET response in words ([1]; B. subtilis): lesser maximal activation

EC50 [2, 4]: 100 to 3000 µM
SMILES: CC(C)C[C@H](N)C(=O)O [Leucine]
repellent response in wild type, in words [2]: clear repellent responses
growth inhibition (E. coli): significant growth inhibition

repellent response in Tsr-only cells, in words (Tsr): weak repellent responses
SMILES: N[C@@H](Cc1ccccc1)C(=O)O [Phenyalanine, phenylalanine]
repellent response in wild type, in words [2]: no obvious repellent response

EC50 [2, 3]: < 10 µM
level at which the response saturated (Tar; saturating concentration): ~20 % of the initial activity
response mediated by Tar, in words (Tar): attractant responses
response mediated by Tsr, in words (Tsr): attractant responses
SMILES: N[C@@H](CO)C(=O)O [Serine]
growth inhibition (E. coli): significant growth inhibition

EC50 [2, 4]: 100 to 3000 µM
SMILES: N[C@@H](Cc1c[nH]c2ccccc12)C(=O)O [Tryptophan]
repellent response in wild type, in words [2]: clear repellent responses
FRET response in words ([1]; B. subtilis): lesser maximal activation
